# Results as given in ChEMBL document CHEMBL4004809, “Dibenzofurans and Pseudodepsidones from the Lichen Stereocaulon paschale Collected in Northern Quebec” (2017).
# Active and inactive are the calls of the source. No cut-off for these calls is given here.
# Assays:
# Format in all cases: functional
# Streptococcus mutans [1] = assay: Bactericidal activity against Streptococcus mutans ATCC 25175 after 24 hrs; conditions: ATCC 25175, 24 h
# In short: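 MBC for S. mutans was run after the aerobic 37 °C THBHK microdilution (80 to 5 μM, 24 h). 10 μL aliquots from wells lacking visible growth were plated on solid medium to find the minimal bactericidal concentration. Penicillin G served as reference. Triplicate.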
# Candida albicans = assay: Antifungal activity against Candida albicans ATCC 28366 assessed as growth inhibition at 80 uM after 24 hrs
# In short: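 C. albicans cultured aerobically at 37 °C in yeast nitrogen base with 0.5% glucose. Overnight culture diluted to OD660 0.2 and added 1:1 to compound dilutions, top level 80 μM. Vehicle-only and nystatin controls included. Growth inhibition scored after 24 h. Triplicate.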
# Streptococcus mutans [2] = assay: Antibacterial activity against Streptococcus mutans ATCC 25175 after 24 hrs; conditions: ATCC 25175, 24 h
# In short: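 S. mutans grown aerobically at 37 °C in Todd-Hewitt broth with 0.001% hemin and 0.0001% vitamin K. Overnight culture diluted to OD660 0.2 and mixed 1:1 with serial compound dilutions (80 to 5 μM). Vehicle-only and penicillin G controls included. MIC = lowest concentration with complete growth inhibition after 24 h. Triplicate.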
# Porphyromonas gingivalis [3] = assay: Bactericidal activity against Porphyromonas gingivalis ATCC 33277 after 24 hrs; conditions: ATCC 33277, 24 h
# In short: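 For MBC, P. gingivalis was run as in the anaerobic broth MIC set-up (THBHK, 37 °C, 24 h, 80 to 5 μM). 10 μL from wells without visible growth was spread on solid medium. MBC was read from these subcultures. Penicillin G served as reference. Triplicate.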
# Porphyromonas gingivalis [4] = assay: Antibacterial activity against Porphyromonas gingivalis ATCC 33277 after 24 hrs; conditions: ATCC 33277, 24 h
# In short: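 P. gingivalis grown anaerobically (N2-H2-CO2 80:10:10) at 37 °C in Todd-Hewitt broth with 0.001% hemin and 0.0001% vitamin K. Overnight culture diluted to OD660 0.2 and added 1:1 to serial dilutions of compound (80 to 5 μM). Vehicle-only and penicillin G controls. After 24 h, MIC taken as lowest concentration giving complete growth inhibition. Triplicate.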
MIC (Streptococcus mutans [2]) [µM],MIC (Porphyromonas gingivalis [4]) [µM],Structure (SMILES),MBC (Streptococcus mutans [1]) [µM],growth inhibition (GI) (Candida albicans),MBC (Porphyromonas gingivalis [3]) [µM]
80,80,CCCCCc1cc(O)cc(O)c1Oc1cc(OC)cc(C(=O)CCCC)c1C(=O)OC,> 80,inactive,80
80,40,CCCCCc1c(Oc2cc(OC)cc(C(=O)CCCC)c2C(=O)OC)c(O)cc(O)c1C(=O)O,> 80,inactive,40
0.15,0.29,CC1(C)S[C@@H]2[C@H](NC(=O)Cc3ccccc3)C(=O)N2[C@H]1C(=O)O [PENICILLIN G],4.7,–,2.3
20,80,CCCCCc1c2c(cc(O)c1C(=O)O)OC(=O)c1c(cc(OC)cc1C(=O)CCCC)O2 [LOBARIC ACID],80,inactive,80
> 80,> 80,Cc1c(C(=O)O)c(O)cc2oc3cc(O)cc(CO)c3c12,> 80,inactive,> 80
10,20,CCC/C=C1\OC(=O)c2c(Oc3c(O)cc(O)cc3CCCCC)cc(OC)cc21,20,inactive,20
80,80,CCCCCc1cc(O)cc(O)c1Oc1cc(OC)cc2c1C(=O)OC2(CCCC)OC (centres undefined),80,inactive,80
> 80,> 80,Cc1c(C(=O)O)c(O)cc2oc3cc(O)cc(C(=O)O)c3c12,> 80,inactive,> 80
> 80,> 80,COC(=O)c1c(C)cc(O)c(C)c1O [ATRARIC ACID],> 80,inactive,> 80
80,> 80,CCCCCc1cc(O)cc(O)c1Oc1cc(OC)cc2c1C(=O)OC2(O)CCCC (centres undefined) [SAKISACAULON A],80,inactive,> 80
> 80,> 80,COC(=O)c1c(C)cc(O)c(C=O)c1O [METHYL HAEMATOMMATE],> 80,inactive,> 80
80,80,CCCCCc1c(Oc2cc(OC)cc3c2C(=O)OC3(CCCC)OC)c(O)cc(O)c1C(=O)O (centres undefined),80,inactive,80
> 80,> 80,Cc1cc(O)cc2oc3cc(O)cc(CO)c3c12,> 80,inactive,> 80
